Experimental data reported in ChEMBL document CHEMBL1795311, “Synthesis, antiproliferative activity, and mechanism of action of a series of 2-{[(2E)-3-phenylprop-2-enoyl]amino}benzamides” (Eur J Med Chem, 2011).
pIC50: −log10 of the molar value.

Key:
K562 [1] = assay: Antiproliferative activity against human K562 cells at 10 uM after 48 hrs by trypan blue assay; format: functional; conditions: K562, 48 h, read-out: GI
K562 [2] = assay: Growth inhibition of human K562 cells after 48 hrs by trypan blue assay; format: functional, cell-based; conditions: K562, 48 h
CCRF-CEM = assay: Growth inhibition of human CCRF-CEM cells after 48 hrs by SRB assay; format: functional
Method in brief: (§1)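 NCI DTP panel cells grown in RPMI 1640 with 5% FBS and 2 mM L-glutamine, preincubated 24 h, then given five concentrations (10-fold or ½-log dilutions from DMSO stock) for 48 h at 37 °C. Cells fixed with TCA, stained with SRB, absorbance read at 515 nm, with time-zero plates as reference.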

HL-60 = assay: Growth inhibition of human HL60 cells after 48 hrs by SRB assay; format: functional; conditions: HL-60, 48 h; method in brief: as §1
K562 [3] = assay: Growth inhibition of human K562 cells after 48 hrs by SRB assay; format: functional; conditions: K562, 48 h; method in brief: as §1
MOLT-4 = assay: Growth inhibition of human MOLT4 cells after 48 hrs by SRB assay; format: functional; conditions: MOLT-4, 48 h; method in brief: as §1
RPMI-8226 = assay: Growth inhibition of human RPMI8226 cells after 48 hrs by SRB assay; format: functional; conditions: RPMI-8226, 48 h; method in brief: as §1
A549 = assay: Growth inhibition of human A549 cells after 48 hrs by SRB assay; format: functional; conditions: A549, 48 h; method in brief: as §1
EKVX = assay: Growth inhibition of human EKVX cells after 48 hrs by SRB assay; format: functional; method in brief: as §1
HOP-62 = assay: Growth inhibition of human HOP62 cells after 48 hrs by SRB assay; format: functional; conditions: HOP-62, 48 h; method in brief: as §1
HOP-92 = assay: Growth inhibition of human HOP92 cells after 48 hrs by SRB assay; format: functional; conditions: HOP-92, 48 h; method in brief: as §1
NCI-H226 = assay: Growth inhibition of human NCI-H226 cells after 48 hrs by SRB assay; format: functional; conditions: NCI-H226, 48 h; method in brief: as §1
NCI-H23 = assay: Growth inhibition of human NCI-H23 cells after 48 hrs by SRB assay; format: functional; conditions: NCI-H23, 48 h; method in brief: as §1
NCI-H460 = assay: Growth inhibition of human NCI-H460 cells after 48 hrs by SRB assay; format: functional; conditions: NCI-H460, 48 h; method in brief: as §1
COLO 205 = assay: Growth inhibition of human COLO205 cells after 48 hrs by SRB assay; format: functional; conditions: COLO 205, 48 h; method in brief: as §1
HCT-116 = assay: Growth inhibition of human HCT116 cells after 48 hrs by SRB assay; format: functional; conditions: HCT-116, 48 h; method in brief: as §1
HCT-15 = assay: Growth inhibition of human HCT15 cells after 48 hrs by SRB assay; format: functional; conditions: HCT-15, 48 h; method in brief: as §1
HT-29 = assay: Growth inhibition of human HT-29 cells after 48 hrs by SRB assay; format: functional; conditions: HT-29, 48 h; method in brief: as §1
KM12 = assay: Growth inhibition of human KM12 cells after 48 hrs by SRB assay; format: functional; conditions: KM12, 48 h; method in brief: as §1
SW-620 = assay: Growth inhibition of human SW620 cells after 48 hrs by SRB assay; format: functional; conditions: SW-620, 48 h
Method in brief: (§2)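 Run by the NCI Developmental Therapeutics Program: cells in RPMI 1640 with 5% FBS and 2 mM L-glutamine, plated at 5000–40,000 cells/well and grown 24 h before dosing. Drug (DMSO stock) given at five concentrations for 48 h at 37 °C, 5% CO2. Adherent cells fixed with cold TCA, stained with 0.4% SRB and read at 515 nm. GI50, TGI and LC50 taken from the time-zero, control and treated absorbances.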

SF-268 = assay: Growth inhibition of human SF268 cells after 48 hrs by SRB assay; format: functional; conditions: SF-268, 48 h; method in brief: as §1
SF-295 = assay: Growth inhibition of human SF295 cells after 48 hrs by SRB assay; format: functional; conditions: SF-295, 48 h; method in brief: as §1
SF-539 = assay: Growth inhibition of human SF539 cells after 48 hrs by SRB assay; format: functional; conditions: SF-539, 48 h; method in brief: as §1
SNB-19 = assay: Growth inhibition of human SNB19 cells after 48 hrs by SRB assay; format: functional; conditions: SNB-19, 48 h; method in brief: as §2
SNB-75 = assay: Growth inhibition of human SNB75 cells after 48 hrs by SRB assay; format: functional; conditions: SNB-75, 48 h; method in brief: as §2
U-251 = assay: Growth inhibition of human U251 cells after 48 hrs by SRB assay; format: functional; conditions: U-251, 48 h; method in brief: as §2
LOX IMVI = assay: Growth inhibition of human LOXIMVI cells after 48 hrs by SRB assay; format: functional; method in brief: as §1
Malme-3M = assay: Growth inhibition of human MALME-3M cells after 48 hrs by SRB assay; format: functional; method in brief: as §1
M14 = assay: Growth inhibition of human M14 cells after 48 hrs by SRB assay; format: functional; conditions: M14, 48 h; method in brief: as §1
MDA-MB-435 = assay: Growth inhibition of human MDA-MB-435 cells after 48 hrs by SRB assay; format: functional; conditions: MDA-MB-435, 48 h; method in brief: as §1
SK-MEL-28 = assay: Growth inhibition of human SK-MEL-28 cells after 48 hrs by SRB assay; format: functional; conditions: SK-MEL-28, 48 h; method in brief: as §2
SK-MEL-5 = assay: Growth inhibition of human SK-MEL-5 cells after 48 hrs by SRB assay; format: functional; conditions: SK-MEL-5, 48 h; method in brief: as §2
UACC-62 = assay: Growth inhibition of human UACC62 cells after 48 hrs by SRB assay; format: functional; conditions: UACC-62, 48 h; method in brief: as §2
OVCAR-3 = assay: Growth inhibition of human OVCAR3 cells after 48 hrs by SRB assay; format: functional; conditions: OVCAR-3, 48 h; method in brief: as §1
OVCAR-5 = assay: Growth inhibition of human OVCAR5 cells after 48 hrs by SRB assay; format: functional; conditions: OVCAR-5, 48 h; method in brief: as §1
NCI/ADR-RES = assay: Growth inhibition of human NCI/ADR-RES cells after 48 hrs by SRB assay; format: functional; method in brief: as §1
SK-OV-3 = assay: Growth inhibition of human SKOV3 cells after 48 hrs by SRB assay; format: functional; conditions: SK-OV-3, 48 h; method in brief: as §2
786-0 = assay: Growth inhibition of human 786-0 cells after 48 hrs by SRB assay; format: functional; conditions: 786-0, 48 h; method in brief: as §1
A498 = assay: Growth inhibition of human A498 cells after 48 hrs by SRB assay; format: functional; conditions: A498, 48 h; method in brief: as §1
ACHN = assay: Growth inhibition of human ACHN cells after 48 hrs by SRB assay; format: functional; method in brief: as §1
CAKI-1 = assay: Growth inhibition of human Caki1 cells after 48 hrs by SRB assay; format: functional; conditions: CAKI-1, 48 h; method in brief: as §1
RXF 393 = assay: Growth inhibition of human RXF393 cells after 48 hrs by SRB assay; format: functional; conditions: RXF 393, 48 h; method in brief: as §1
SN12C = assay: Growth inhibition of human SN12C cells after 48 hrs by SRB assay; format: functional; method in brief: as §2
TK-10 = assay: Growth inhibition of human TK10 cells after 48 hrs by SRB assay; format: functional; conditions: TK-10, 48 h; method in brief: as §2
UO-31 = assay: Growth inhibition of human UO31 cells after 48 hrs by SRB assay; format: functional; conditions: UO-31, 48 h; method in brief: as §2
PC-3 = assay: Growth inhibition of human PC3 cells after 48 hrs by SRB assay; format: functional; conditions: PC-3, 48 h; method in brief: as §1
DU-145 = assay: Growth inhibition of human DU145 cells after 48 hrs by SRB assay; format: functional; conditions: DU-145, 48 h; method in brief: as §1
MCF7 = assay: Growth inhibition of human MCF7 cells after 48 hrs by SRB assay; format: functional; conditions: MCF7, 48 h; method in brief: as §1
MDA-MB-231 = assay: Growth inhibition of human MDA-MB-231 cells after 48 hrs by SRB assay; format: functional; conditions: MDA-MB-231, 48 h; method in brief: as §1
[4] = Growth inhibition of human Hs 578T cells after 48 hrs by SRB assay; format: functional; method in brief: as §1
BT-549 = assay: Growth inhibition of human BT549 cells after 48 hrs by SRB assay; format: functional; conditions: BT-549, 48 h; method in brief: as §1
T47D = assay: Growth inhibition of human T47D cells after 48 hrs by SRB assay; format: functional; method in brief: as §2
MDA-MB-468 = assay: Growth inhibition of human MDA-MB-468 cells after 48 hrs by SRB assay; format: functional; conditions: MDA-MB-468, 48 h; method in brief: as §1

SMILES: NC(=O)c1cc(Br)ccc1NC(=O)/C=C/c1ccccc1Br
- inhibition of growth at 10 µM (K562 [1]): 46.2%
- pIC50 (K562 [2]): < 5.00

SMILES: Cc1ccc(/C=C/C(=O)Nc2ccc(Cl)cc2C(N)=O)cc1
- inhibition of growth at 10 µM (K562 [1]): 64%
- pIC50 (K562 [2]): 5.20

SMILES: NC(=O)c1cc(Br)ccc1NC(=O)/C=C/c1ccccc1
- inhibition of growth at 10 µM (K562 [1]): 62.4%
- pIC50 (K562 [2]): 5.30
- GI50 (CCRF-CEM): 429 nM
- GI50 (HL-60): 346 nM
- GI50 (K562 [3]): 415 nM
- GI50 (MOLT-4): 1860 nM
- GI50 (RPMI-8226): 1030 nM
- GI50 (A549): 1020 nM
- GI50 (EKVX): 2410 nM
- GI50 (HOP-62): 1510 nM
- GI50 (HOP-92): 1960 nM
- GI50 (NCI-H226): 2610 nM
- GI50 (NCI-H23): 1090 nM
- GI50 (NCI-H460): 662 nM
- GI50 (COLO 205): 917 nM
- GI50 (HCT-116): 663 nM
- GI50 (HCT-15): 1040 nM
- GI50 (HT-29): 527 nM
- GI50 (KM12): 739 nM
- GI50 (SW-620): 705 nM
- GI50 (SF-268): 1830 nM
- GI50 (SF-295): 625 nM
- GI50 (SF-539): 819 nM
- GI50 (SNB-19): 2000 nM
- GI50 (SNB-75): 2070 nM
- GI50 (U-251): 887 nM
- GI50 (LOX IMVI): 3270 nM
- GI50 (Malme-3M): 1210 nM
- GI50 (M14): 482 nM
- GI50 (MDA-MB-435): 231 nM
- GI50 (SK-MEL-28): 839 nM
- GI50 (SK-MEL-5): 435 nM
- GI50 (UACC-62): 782 nM
- GI50 (OVCAR-3): 349 nM
- GI50 (OVCAR-5): 2920 nM
- GI50 (NCI/ADR-RES): 400 nM
- GI50 (SK-OV-3): 1410 nM
- GI50 (786-0): 1760 nM
- GI50 (A498): 1700 nM
- GI50 (ACHN): 3360 nM
- GI50 (CAKI-1): 1340 nM
- GI50 (RXF 393): 444 nM
- GI50 (SN12C): 2960 nM
- GI50 (TK-10): 2670 nM
- GI50 (UO-31): 1850 nM
- GI50 (PC-3): 684 nM
- GI50 (DU-145): 935 nM
- GI50 (MCF7): 569 nM
- GI50 (MDA-MB-231): 2190 nM
- GI50 [4]: 624 nM
- GI50 (BT-549): 1410 nM
- GI50 (T47D): 1570 nM
- GI50 (MDA-MB-468): 279 nM

SMILES: NC(=O)c1cc(Br)ccc1NC(=O)/C=C/c1ccc(Cl)cc1
- inhibition of growth at 10 µM (K562 [1]): 22%
- pIC50 (K562 [2]): < 5.00

SMILES: Cc1ccc(/C=C/C(=O)Nc2ccc(Br)cc2C(N)=O)cc1
- inhibition of growth at 10 µM (K562 [1]): 45.9%
- pIC50 (K562 [2]): < 5.00

SMILES: COc1cc2c(c(OC)c1OC)-c1ccc(OC)c(=O)cc1[C@@H](NC(C)=O)CC2 [COLCHICINE]
- inhibition of growth at 10 µM (K562 [1]): 63.6%
- pIC50 (K562 [2]): 7.70

SMILES: NC(=O)c1cc(Cl)ccc1NC(=O)/C=C/c1cccc(Br)c1
- inhibition of growth at 10 µM (K562 [1]): 27%
- pIC50 (K562 [2]): < 5.00

SMILES: Cc1ccccc1/C=C/C(=O)Nc1ccc(Br)cc1C(N)=O
- inhibition of growth at 10 µM (K562 [1]): 43.2%
- pIC50 (K562 [2]): < 5.00

SMILES: NC(=O)c1ccccc1NC(=O)/C=C/c1ccccc1
- inhibition of growth at 10 µM (K562 [1]): 14.2%
- pIC50 (K562 [2]): < 5.00

SMILES: NC(=O)c1cc(Cl)ccc1NC(=O)/C=C/c1ccc(Cl)cc1
- inhibition of growth at 10 µM (K562 [1]): 31%
- pIC50 (K562 [2]): < 5.00
